Measurements published in ChEMBL document CHEMBL2057169, “Discovery of novel tricyclic compounds as squalene synthase inhibitors” (Bioorg Med Chem, 2012).

Legend:
marmosets [1] = experiment: Lipid lowering effect in marmosets assessed as reduction in plasma non HDL-cholesterol level at 100 mg/kg, po administered once daily for 7 days; format: functional; conditions: Callitrichinae sp., in Callithrix jacchus, 168 h
How it was run: (§1)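 Common marmosets, n = 8 per group, matched for body weight and plasma lipids. They were dosed orally at 100 mg/kg in 0.5% methylcellulose (5 ml/kg) once daily for 7 days. Nonfasted blood was drawn before dosing and the morning after the last dose. HDL was precipitated, then its cholesterol assayed enzymatically; non-HDL = total minus HDL cholesterol. Change was expressed relative to pre-values.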

marmosets [2] = experiment: Lipid lowering effect in marmosets assessed as reduction in plasma HDL-cholesterol level at 100 mg/kg, po administered once daily for 7 days; format: functional; conditions: Callitrichinae sp., in Callithrix jacchus, 168 h; how it was run: as §1
Hepatocyte = experiment: Inhibition of cholesterol synthesis in rat hepatocytes assessed as formation of cholesterol using [14C]mevalonolactone as substrate after 1 hr by radioactivity assay; format: functional, cell-based
How it was run: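 Rat hepatocytes isolated by two-step portal-vein perfusion (EGTA buffer, then 0.05% collagenase). Cells were kept if viability was over 80% by trypan blue and seeded at 10^6 cells/well in DMEM with 10% LPDS. Next day they got 5% LPDS medium with inhibitor at 0–3000 nM for 1 h at 37 °C, then [14C]mevalonolactone for 1 h. Lysates were saponified, [14C]cholesterol corrected by [3H]cholesterol recovery and BCA protein, and % inhibition taken versus 0 nM wells. Triplicate wells; three experiments.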

Rattus norvegicus = experiment: Inhibition of cholesterol synthesis in Wistar rat liver assessed as reduction of [14C]-cholesterol level at 3 mg/kg, po administered as single dose measured after 1 hr by liquid scintillation counting; format: functional
How it was run: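 Male Wistar rats, 6 weeks old, n = 4-6, dosed orally at 3 mg/kg in 0.5% methylcellulose, with equimolar NaOH or NaHCO3 added; vehicle-only controls. At 1 h, [14C]mevalonic acid (5 µCi/5 ml/kg) was given ip, and rats were killed 1 h later.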

marmosets [3] = experiment: Lipid lowering effect in marmosets assessed as reduction in plasma total cholesterol level at 100 mg/kg, po administered once daily for 7 days; format: functional; conditions: Callitrichinae sp., in Callithrix jacchus, 168 h; how it was run: as §1
Squalene synthase = biological target: T1, Squalene synthase (Rattus norvegicus, UniProt Q02769); experiment: Inhibition of squalene synthase in rat hepatic cells; format: cell-based
T1 sequence (Q02769 whole entry): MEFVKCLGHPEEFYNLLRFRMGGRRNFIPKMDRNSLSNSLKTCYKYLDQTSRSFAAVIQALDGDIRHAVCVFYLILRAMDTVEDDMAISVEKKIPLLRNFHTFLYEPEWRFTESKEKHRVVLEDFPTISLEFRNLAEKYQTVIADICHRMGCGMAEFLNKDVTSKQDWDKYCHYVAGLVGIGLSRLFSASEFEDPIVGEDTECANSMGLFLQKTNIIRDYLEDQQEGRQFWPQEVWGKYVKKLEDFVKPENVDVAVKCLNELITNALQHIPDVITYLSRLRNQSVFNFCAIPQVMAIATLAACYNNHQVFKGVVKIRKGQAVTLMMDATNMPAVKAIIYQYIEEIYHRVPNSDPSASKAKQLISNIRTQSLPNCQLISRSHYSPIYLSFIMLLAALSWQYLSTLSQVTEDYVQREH

marmosets [4] = experiment: Lipid lowering effect in marmosets assessed as reduction in plasma triglyceride level at 100 mg/kg, po administered once daily for 7 days; format: functional; conditions: Callitrichinae sp., in Callithrix jacchus, 168 h; how it was run: as §1

`COc1cccc([C@H]2O[C@H](CCn3ccc(CC(=O)O)n3)c3cccn3-c3ccc(Cl)cc32)c1OC` was tested, and the inhibition in vivo at 100 mg/kg (marmosets [1]) was 52%, the inhibition in vivo at 100 mg/kg (marmosets [2]) was -10% and the IC50 (Hepatocyte) was 58 nM. It also gave an inhibition in vivo at 3 mg/kg (Rattus norvegicus) of 64%, an inhibition in vivo at 100 mg/kg (marmosets [3]) of 27% and an IC50 (Squalene synthase) of 1.3 nM. It also gave an inhibition in vivo at 100 mg/kg (marmosets [4]) of 16%.
